Assay results taken from ChEMBL document CHEMBL4321820, “Identification and Optimization of Mechanism-Based Fluoroallylamine Inhibitors of Lysyl Oxidase-like 2/3” (J Med Chem, 2019).
pIC50: −log10 of the molar value.

What was measured:
[1] = tested on: Mus musculus; assay: Antifibrotic activity in ip dosed bleomycin-induced C57BL/6 mouse model of lung fibrosis assessed as reduction in Ashcroft score administered on day 7 to 27 measured on day 28 by H and E staining based microscopy; assay type: functional, organism-based
Method in brief: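 Female C57BL/6 mice, 6-8 weeks old, under isoflurane received intranasal bleomycin sulphate 0.05 U/mouse in PBS; controls got PBS. Once-daily i.p. treatment days 7-27, n=12/group; imatinib 50 mg/kg i.p. as comparator. Sacrifice at day 28; lung fibrosis scored by Ashcroft score.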

[2] = tested on: Mus musculus; assay: Effect on plasma AST level in CCl4-induced BALB/c mouse model of liver fibrosis at 5 to 15 mg/kg, po administered once daily at week 4 to 6; assay type: ADME, organism-based; conditions: in vivo
Method in brief: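 CCl4 liver fibrosis in female BALB/c mice: CCl4 i.p. (1 mL/kg 25% in olive oil) twice weekly for 6 weeks, sacrifice 48 h after final injection. Oral once-daily dosing weeks 1-6 or weeks 4-6; imatinib 50 mg/kg daily weeks 1-6. ALT and AST measured in plasma.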

[3] = molecular target: T1, Lysyl oxidase homolog 4 (Homo sapiens, UniProt Q96JB6); assay: Inhibition of recombinant human LOXL4 using putrescine as substrate preincubated with enzyme for 30 mins followed by substrate addition and measured every 2.5 mins for 30 mins by Amplex-Red oxidation assay
T1 sequence (Q96JB6 whole entry): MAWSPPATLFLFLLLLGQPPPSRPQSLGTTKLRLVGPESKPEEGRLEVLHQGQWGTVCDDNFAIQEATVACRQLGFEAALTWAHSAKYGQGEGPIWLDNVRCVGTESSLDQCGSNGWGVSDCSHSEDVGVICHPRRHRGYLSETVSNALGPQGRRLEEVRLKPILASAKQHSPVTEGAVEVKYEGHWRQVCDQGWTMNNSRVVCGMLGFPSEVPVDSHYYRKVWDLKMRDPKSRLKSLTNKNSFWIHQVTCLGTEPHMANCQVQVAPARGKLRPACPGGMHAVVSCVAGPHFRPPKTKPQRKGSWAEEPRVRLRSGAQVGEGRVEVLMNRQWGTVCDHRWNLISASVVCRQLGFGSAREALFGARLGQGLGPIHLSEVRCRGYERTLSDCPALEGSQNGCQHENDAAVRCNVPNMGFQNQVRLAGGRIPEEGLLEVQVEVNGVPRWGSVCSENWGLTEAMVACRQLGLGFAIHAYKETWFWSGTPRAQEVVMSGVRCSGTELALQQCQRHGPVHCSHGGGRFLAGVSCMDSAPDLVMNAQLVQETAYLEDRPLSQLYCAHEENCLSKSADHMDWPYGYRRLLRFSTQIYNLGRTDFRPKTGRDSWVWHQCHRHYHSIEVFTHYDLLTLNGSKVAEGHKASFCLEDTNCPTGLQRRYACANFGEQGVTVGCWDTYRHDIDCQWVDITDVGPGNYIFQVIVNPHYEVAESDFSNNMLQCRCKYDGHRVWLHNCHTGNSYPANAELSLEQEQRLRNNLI
Method in brief: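 Recombinant human LOXL3 or LOXL4 preincubated 30 min at 37 °C with compound in 1.2 M urea/50 mM borate pH 8.2, then Amplex Red (120 µM)/HRP (1.5 U/mL) with 2 mM putrescine; fluorescence read every 2.5 min for 30 min.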

[4] = molecular target: T2, Protein-lysine 6-oxidase (Mus musculus, UniProt P28301); assay: Inhibition of LOX in mouse lung fibroblast cells using putrescine as substrate preincubated with enzyme for 30 mins followed by substrate addition and measured every 2.5 mins for 30 mins by Amplex-Red oxidation assay
T2 sequence (P28301 whole entry): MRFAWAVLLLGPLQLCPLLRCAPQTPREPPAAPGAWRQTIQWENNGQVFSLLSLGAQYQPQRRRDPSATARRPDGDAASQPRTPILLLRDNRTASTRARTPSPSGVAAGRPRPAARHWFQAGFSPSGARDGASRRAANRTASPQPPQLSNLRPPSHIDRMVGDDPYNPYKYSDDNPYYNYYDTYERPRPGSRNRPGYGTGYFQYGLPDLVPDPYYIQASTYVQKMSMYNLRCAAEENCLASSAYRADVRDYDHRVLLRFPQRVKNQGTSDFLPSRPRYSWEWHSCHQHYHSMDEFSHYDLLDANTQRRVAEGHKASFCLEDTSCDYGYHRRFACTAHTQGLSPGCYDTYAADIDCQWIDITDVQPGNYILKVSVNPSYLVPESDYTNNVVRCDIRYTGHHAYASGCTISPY
Method in brief: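 LOX from conditioned medium of fibroblasts cultured from homogenized mouse lung, concentrated and isolated as for the human fibroblast enzyme, in 1.2 M urea/50 mM borate pH 8.2. 30 min preincubation with compound at 37 °C, then Amplex Red/HRP plus putrescine; fluorescence read every 2.5 min for 30 min.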

[5] = Stability in rat plasma assessed as half life
[6] = Stability in dog microsomes assessed as half life; assay type: ADME, Canis lupus familiaris, Microsome
[7] = molecular target: T3, Lysyl oxidase homolog 2 (Rattus norvegicus, UniProt B5DF27); assay: Inhibition of recombinant rat LOLX2 using putrescine as substrate preincubated with enzyme for 30 mins followed by substrate addition and measured every 2.5 mins for 30 mins by Amplex-Red oxidation assay
T3 sequence (B5DF27 whole entry): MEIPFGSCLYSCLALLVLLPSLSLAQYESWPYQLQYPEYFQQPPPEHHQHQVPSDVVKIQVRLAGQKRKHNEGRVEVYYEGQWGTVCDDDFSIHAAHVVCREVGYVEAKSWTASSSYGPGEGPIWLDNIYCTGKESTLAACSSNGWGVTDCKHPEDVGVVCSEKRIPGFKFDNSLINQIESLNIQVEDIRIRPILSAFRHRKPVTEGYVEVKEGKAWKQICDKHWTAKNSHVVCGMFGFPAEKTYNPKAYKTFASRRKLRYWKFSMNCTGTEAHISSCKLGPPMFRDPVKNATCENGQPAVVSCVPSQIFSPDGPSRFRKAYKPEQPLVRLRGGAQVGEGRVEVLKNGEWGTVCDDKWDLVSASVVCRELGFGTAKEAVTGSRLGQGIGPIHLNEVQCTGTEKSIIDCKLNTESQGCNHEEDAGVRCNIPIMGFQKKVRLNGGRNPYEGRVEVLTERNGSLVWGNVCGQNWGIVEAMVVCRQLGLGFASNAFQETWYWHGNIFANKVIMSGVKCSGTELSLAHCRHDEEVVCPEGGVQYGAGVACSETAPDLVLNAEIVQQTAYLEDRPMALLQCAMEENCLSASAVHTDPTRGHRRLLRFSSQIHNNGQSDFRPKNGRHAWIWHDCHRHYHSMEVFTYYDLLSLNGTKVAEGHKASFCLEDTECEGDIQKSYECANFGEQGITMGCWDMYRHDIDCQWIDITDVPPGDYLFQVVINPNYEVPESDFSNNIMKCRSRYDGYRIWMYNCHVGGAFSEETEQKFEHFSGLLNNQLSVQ

## CCOC(=O)c1ccc2c(c1)c(-c1cccc(S(=O)(=O)N(C)C)c1)c(C)n2C/C(F)=C/CN.Cl
[1]
  inhibition: Dose-dependent effect
[2]
  Activity: Non-Toxic

## Cc1c(-c2cccc(S(=O)(=O)N(C)C)c2)c2cc(C(=O)O)ccc2n1C/C(F)=C/CN.Cl
[3]
  pIC50: 6.55
[4]
  pIC50: 5.76
[5]
  half-life: > 2 h
[6]
  half-life: > 1.5 h
[7]
  pIC50: 8.22
